Source: PubChem BioAssay
Activity calls are given as the source filed them.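 How the source made its calls, unless noted: active means fluorescence slope higher than the sample average by over 3 SD (cut at about -0.22 in these data, passing the limit was not always enough); inactive means the rest.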

What was measured:
[1] = inhibitors of TNFa-induced NFkB p65 translocation, primary screen, imaging, HUVEC, MLSMR starter and 10KST1 sets (AID 438;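 active means inhibition above 20% together with a positive visual image hit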;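 further: compound added about 3h40 before a 20 min TNFalpha stimulation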;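 on inhibition: signal is the nuclear over cytoplasmic p65 intensity ratio per well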); details: HUVEC TNFa-induced p65 nuclear translocation; cell count: measured here: nuclei count (cytotoxicity indicator), at 2.08 µM; inhibition: at 2 µM, stronger effect = higher value, 0% TNFa-plus-vehicle, 100% no-TNFa wells
[2] = inhibitors of E-selectin induction by TNFa, primary screen, imaging, HUVEC, immunofluorescence, MLSMR starter and 10KST1 sets (AID 487;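 active means visually confirmed hit in the image check and inhibition above 20%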;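 on inhibition: signal is fraction of cell area covered by stained E-selectin grains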;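 on nuclei count: 100% = median nuclei count of all wells on the same plate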); details: HUVEC TNFalpha-induced E-selectin immunofluorescence imaging, at 2 µM; inhibition: stronger effect = higher value; nuclei count: measured here: cell number, toxicity
[3] = DUSP6 inhibitors restoring Erk phosphorylation by chemical complementation, primary imaging in DUSP6-transfected HeLa (AID 609;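 active means compounds giving at least 50% inhibition in the cell-based MKP-3 phosphatase rescue imaging test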;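 on inhibition: phospho-Erk level distribution per well compared with pooled transfected vehicle control wells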); details: HeLa MKP-3 transfected, phospho-Erk imaging KS statistic, at 10 µM, cells stimulated with TPA for 15 min
[4] = biological target: Dual specificity protein phosphatase 6 (Homo sapiens) (UniProt Q16828); assay: as above; details: HeLa MKP-3 transfected, phospho-Erk imaging KS statistic; at 10 µM; stronger effect = higher value; cells stimulated with TPA for 15 min
[5] = biological target: Voltage-gated potassium channel subunit beta-2 (Rattus norvegicus) (UniProt P62483); assay: KvBeta enzyme negative modulators, primary screen, biochemical, NADPH fluorescence (AID 622); details: recombinant KvBeta, 4-cyanobenzaldehyde reduction, at 10 µM, stronger effect = higher value;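 further: slope of raw intensity against log time taken from 70 to 1610 s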
[6] = biological target: Voltage-gated potassium channel subunit beta-2 (Rattus norvegicus) (UniProt P62483); assay: KvBeta positive modulators, primary screen, biochemical, NADPH fluorescence (AID 623;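 active means NADPH fluorescence slope more negative than the mean of all samples by about 3 SD, 99.7% confidence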;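 further: fluorescence intensity change per second fitted from 20 to 320 s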); details: Recombinant KvBeta, NADPH fluorescence decrease slope, 10 min; at 10 µM; stronger effect = lower value
[7] = biological target: Muscarinic acetylcholine receptor M4 (Homo sapiens) (UniProt P08173); assay: compounds altering M4/GIRK thallium flux, either direction, primary screen, M4 allosteric agonist project, cell-based, HEK293 M4/GIRK, BTC-AM (AID 625;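 active means fluorescence slope after compound addition differing from the mean of all tested samples at 99.7% confidence, mostly higher but some lower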;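 further: thallium influx through GIRK channels coupled to M4 in HEK293 cells with BTC-AM dye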); details: at 10 µM, actives lie on both sides
In short: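 Material – HEK293 cells with M4 receptor and GIRK channels · Buffer or medium – pH 7.3 thallium assay buffer · Doses – one dose, 10 µM final · Timing – cells overnight at 37 °C, BTC-AM loading 1 h, reads 2 min total · Measured by – kinetic fluorescence with BTC-AM dye · Controls – carbachol and DMSO controls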

[8] = inhibitors of larval lipid processing in zebrafish, primary screen, whole organism, PED6 fluorescence, gall bladder and intestine (AID 686;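 active means a full or partial loss of lipid-probe fluorescence in the fish gall bladder, intestine or both, judged by eye; inactive means no fluorescence loss, or compound toxic to the fish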;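 further: larvae 5 to 7 days old with five fish per well; signal comes from phospholipase A2 cleavage of quenched PED6 carried via bile; overnight exposure to compound and PED6 before scoring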); details: Zebrafish larvae PED6 lipid processing, fluorescence scoring; screened at 20 µM (by protocol)
In short: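 system = live zebrafish larvae aged 5-7 days, whole organism | probe or stimulus = ingested quenched lipid PED6 at 100 nM | doses = 20 µM single dose | timing = overnight exposure | detection = fluorescence microscopy with visual scoring of gall bladder and intestine | read-out = visual per-well fluorescence inhibition score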

[9] = inhibitors of Chlamydomonas gravitaxis, primary screen, whole organism, Chlamydomonas reinhardtii, WT vs cilia-less mutant, absorbance, 96-well (AID 463189;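 active means inhibition at or above 50% relative to wild type and mutant plate controls; inactive means inhibition below 50%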;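 further: 0% = wild type cc124 cells in DMSO and 100% = ciliumless bld1 mutant cells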); details: OD600 absorbance, 2 days, at 10 µM, stronger effect = higher value
[10] = measured here: cell density z-score
[11] = measured here: nuclear c-Myc green intensity z-score
[12] = measured here: nuclear pErk red intensity z-score, stronger effect = higher value

Voltage-gated potassium channel subunit beta-2 (Rattus norvegicus), sequence (P62483 whole entry, looked up): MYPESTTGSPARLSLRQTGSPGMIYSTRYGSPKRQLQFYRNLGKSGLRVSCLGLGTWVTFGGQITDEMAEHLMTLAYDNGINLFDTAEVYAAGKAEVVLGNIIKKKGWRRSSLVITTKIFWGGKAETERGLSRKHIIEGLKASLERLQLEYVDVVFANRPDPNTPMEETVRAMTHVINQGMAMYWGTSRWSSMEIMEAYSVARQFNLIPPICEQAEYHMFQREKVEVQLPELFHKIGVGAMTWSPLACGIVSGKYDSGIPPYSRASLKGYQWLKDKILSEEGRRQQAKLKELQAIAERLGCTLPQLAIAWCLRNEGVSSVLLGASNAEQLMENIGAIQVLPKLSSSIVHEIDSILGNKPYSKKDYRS
Muscarinic acetylcholine receptor M4 (Homo sapiens), sequence (P08173 whole entry, looked up): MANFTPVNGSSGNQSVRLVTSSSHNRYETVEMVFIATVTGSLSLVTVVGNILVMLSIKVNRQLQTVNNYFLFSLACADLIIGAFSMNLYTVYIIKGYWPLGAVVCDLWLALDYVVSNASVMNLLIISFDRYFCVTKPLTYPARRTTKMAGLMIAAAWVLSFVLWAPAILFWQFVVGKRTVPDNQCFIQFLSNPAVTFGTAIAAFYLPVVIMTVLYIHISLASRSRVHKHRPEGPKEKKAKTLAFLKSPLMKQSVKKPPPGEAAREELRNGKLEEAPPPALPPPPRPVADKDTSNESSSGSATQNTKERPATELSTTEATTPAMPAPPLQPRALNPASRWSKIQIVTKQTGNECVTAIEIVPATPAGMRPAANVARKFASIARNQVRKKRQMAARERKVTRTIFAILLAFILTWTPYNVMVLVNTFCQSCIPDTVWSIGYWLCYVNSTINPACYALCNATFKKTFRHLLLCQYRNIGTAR
Dual specificity protein phosphatase 6 (Homo sapiens), sequence (Q16828 whole entry, looked up): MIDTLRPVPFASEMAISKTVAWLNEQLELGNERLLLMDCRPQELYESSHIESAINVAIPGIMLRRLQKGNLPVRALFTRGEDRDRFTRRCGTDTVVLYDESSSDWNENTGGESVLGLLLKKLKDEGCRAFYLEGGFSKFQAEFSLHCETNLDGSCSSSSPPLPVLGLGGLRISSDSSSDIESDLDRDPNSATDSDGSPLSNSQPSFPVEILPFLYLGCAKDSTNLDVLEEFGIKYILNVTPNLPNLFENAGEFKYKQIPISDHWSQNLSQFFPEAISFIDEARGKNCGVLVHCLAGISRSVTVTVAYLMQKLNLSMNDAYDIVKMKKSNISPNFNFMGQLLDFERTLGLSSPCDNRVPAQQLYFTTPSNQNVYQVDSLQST

SMILES	cell count [1]	inhibition [1]	inhibition [2]	nuclei count [2] [%]	z-score [3, 10]	z-score [3, 11]	z-score [3, 12]	inhibition [4]	fluorescence slope [5]	NADPH fluorescence slope [6]	fluorescence slope [7]	outcome [8]	inhibition [9]
C=CCNc1nc(N2CCCCC2)c(C#N)c2c1CN(Cc1ccccc1)CC2	504	-15.8% (inactive)	-82.3% (inactive)	127	0.348	-0.299	-0.89	-9.53% (inactive)	-0.473 (inactive)	-5.4e-05 (inactive)	0.00373 (inactive)	inactive	0.584% (inactive)
Cn1c(Cl)nc2c1c(=O)n(Cc1cccc(Br)c1)c(=O)n2C	691	-8.5% (inactive)	-97.4% (inactive)	169	-1.75	0.296	0.815	3.97% (inactive)	-0.507 (inactive)	-1.8e-05 (inactive)	0.00593 (inactive)	inactive	-10.8% (inactive)
CCOC(=O)N1CCN(C2OC(=O)c3ccccc32)CC1 (stereo unspecified)	380	0.8% (inactive)	-125% (inactive)	146	-0.546	-0.533	-0.506	24.4% (inactive)	-0.459 (inactive)	-0.000295 (inactive)	0.00469 (inactive)	inactive; toxic	14% (inactive)
CC(C)Cc1nc(N2CCOCC2)c(C#N)c2c1COC(C)(C)C2	584	-7% (inactive)	-84.6% (inactive)	146	-0.646	0.861	0.329	-2.09% (inactive)	-0.405 (inactive)	-3.3e-05 (inactive)	0.00418 (inactive)	inactive	3.97% (inactive)
c1ccc2c(c1)[nH]c1c(N3CCSCC3)ncnc12	567	-4.6% (inactive)	-117% (inactive)	193	0.216	-0.97	-0.889	-4.59% (inactive)	-0.358 (inactive)	-3.7e-06 (inactive)	0.00494 (inactive)	inactive	14.6% (inactive)
Clc1ccc(COc2ccccn2)c(Cl)c1	600	2.8% (inactive)	-15.4% (inactive)	138	0.311	-1.08	-1.17	23.8% (inactive)	-0.387 (inactive)	-4.6e-05 (inactive)	0.00573 (inactive)	inactive	-0.499% (inactive)
O=C(O)CSCC(=O)Nc1ccc(S(=O)(=O)N2CCCCC2)cc1	500	-7.8% (inactive)	-62% (inactive)	162	0.13	-1.22	0.192	-3.95% (inactive)	-0.424 (inactive)	-3.2e-05 (inactive)	0.00479 (inactive)	inactive	-4.71% (inactive)
CCCc1cc(=O)oc2c(CN3CCCC3)c(O)ccc12	571	-10.8% (inactive)	-11.6% (inactive)	118	0.0938	-0.952	-1.55	0.671% (inactive)	-0.0292 (inactive)	1.1e-05 (inactive)	0.0058 (inactive)	inactive	-1.86% (inactive)
Cc1nn(CC(=O)N2CCOCC2)c(=O)c2ccccc12	584	-9.1% (inactive)	-72.8% (inactive)	135	1.52	-1.31	0.975	12.8% (inactive)	-0.524 (inactive)	-0.000146 (inactive)	0.00441 (inactive)	inactive	-9.34% (inactive)
COC(=O)c1ccccc1OCc1cccc(C)n1	642	-3.5% (inactive)	-85% (inactive)	138	0.411	0.832	-0.721	1.9e-07% (inactive)	-0.495 (inactive)	-3.1e-05 (inactive)	0.00518 (inactive)	inactive	-11.3% (inactive)
CCN(CC)CCN1C(=O)c2ccccc2NC1c1cc(OC)c(OC)c(OC)c1 (stereo unspecified)	672	-13.1% (inactive)	57.5% (inactive)	132	0.00511	-1.27	1.11	3.49% (inactive)	-0.0732 (inactive)	-1.4e-05 (inactive)	0.00441 (inactive)	inactive	16.2% (inactive)
C=CCOc1ccc(/C(O)=C2\C(=O)C(=O)N(CCN(C)C)C2c2cccs2)cc1 (stereo unspecified)	642	2.8% (inactive)	-0.3% (inactive)	181	0.295	1.17	0.318	12.8% (inactive)	-0.469 (inactive)	-6.6e-05 (inactive)	0.00599 (inactive)	inactive	10.2% (inactive)
O=C(c1ccccc1)c1cc(-c2ccccc2)on1	589	-3.4% (inactive)	-39.7% (inactive)	118	-0.313	-0.603	0.519	-13.3% (inactive)	-0.41 (inactive)	-7.5e-05 (inactive)	0.00548 (inactive)	inactive	-6.04% (inactive)
COc1ccc(/C(O)=C2\C(=O)C(=O)N(c3cc(C)on3)C2c2ccccc2OC)cc1C (stereo unspecified)	556	-11.7% (inactive)	9.9% (inactive)	118	-1.41	-1.49	-1.43	-8.27% (inactive)	-0.473 (inactive)	-2.1e-05 (inactive)	0.00597 (inactive)	inactive	-0.426% (inactive)
Cc1ccc(S(=O)(=O)c2cc3c(=O)n4cccc(C)c4nc3n(CC3CCCO3)c2=N)cc1 (stereo unspecified)	573	-12.2% (inactive)	34.6% (inactive)	107	0.122	0.519	-1.24	-8.27% (inactive)	-0.456 (inactive)	-3.3e-05 (inactive)	0.00435 (inactive)	inactive	-6.46% (inactive)
CCCc1nc(N2CCCC2)c(C#N)c2c1CCCC2	605	-1.2% (inactive)	-118% (inactive)	141	-1.08	0.0644	-0.444	-5.81% (inactive)	-0.448 (inactive)	-9.6e-05 (inactive)	0.00554 (inactive)	inactive	4.3% (inactive)
CCCCCSc1nc(C)c(CC(=O)O)c(=O)[nH]1	400	-8.8% (inactive)	-27.1% (inactive)	114	0.718	-0.507	-1.88	1.04% (inactive)	-0.477 (inactive)	-5.1e-06 (inactive)	0.00563 (inactive)	inactive	34.5% (inactive)
CCN1CCc2c(C#N)c(NCc3ccccc3)nc(N(CC)CC)c2C1	554	-13.9% (inactive)	-108% (inactive)	141	0.401	-1.69	0.375	3.49% (inactive)	-0.439 (inactive)	-0.000126 (inactive)	0.00477 (inactive)	inactive	119% (active)
Cc1cc(=O)oc(C)c1C(=O)NCC(C)C	455	-2.1% (inactive)	-11.5% (inactive)	98.2	-0.875	2.27	-0.541	23.8% (inactive)	-0.432 (inactive)	-5.9e-06 (inactive)	0.00519 (inactive)	inactive	-17.5% (inactive)
Cc1nc(SCC(=O)Nc2ccc3c(c2)OCO3)c(C#N)c2c1CCCC2	490	1.3% (inactive)	-215% (inactive)	145	-0.268	-1.41	0.298	9.37% (inactive)	-0.472 (inactive)	-4e-05 (inactive)	0.00555 (inactive)	inactive	19.8% (inactive)
COC(=O)CSc1nc(-c2cccs2)ccc1C#N	646	1.5% (inactive)	-18.4% (inactive)	154	0.598	-1.62	-0.658	2.92% (inactive)	-0.456 (inactive)	-4.2e-05 (inactive)	0.00605 (inactive)	inactive	-2.12% (inactive)
N#Cc1nc(COc2ccccc2)oc1N1CCCC1	463	-4.6% (inactive)	-281% (inactive)	164	-0.447	1.68	0.969	4.37% (inactive)	-0.42 (inactive)	-4.6e-05 (inactive)	0.00421 (inactive)	inactive	-0.28% (inactive)
CCC(=O)Nc1nc2ccccc2n1Cc1ccccc1C	480	-2.1% (inactive)	-158% (inactive)	114	0.4	0.0083	0.265	-3.97% (inactive)	-0.407 (inactive)	1.4e-06 (inactive)	0.00508 (inactive)	inactive	-13.6% (inactive)
COc1ccc2c(c1OC)C(=O)OC2c1c(O)nc(SC)n(-c2ccccc2)c1=O (stereo unspecified)	494	4.1% (inactive)	-192% (inactive)	115	1.24	1.53	-0.802	29.7% (inactive)	-0.39 (inactive)	-6.5e-05 (inactive)	0.00866 (inactive)	inactive	-18.2% (inactive)
CC(C)CNc1nc2c(c(=O)n(C)c(=O)n2C)n1Cc1cccc(Br)c1	696	0.6% (inactive)	-160% (inactive)	174	0.789	-0.339	-0.433	7.93% (inactive)	-0.498 (inactive)	-3.9e-05 (inactive)	0.00519 (inactive)	inactive	13.3% (inactive)
Cc1ccccc1-n1c(=O)/c(=C\c2ccco2)s/c1=C(/C#N)C(=O)Nc1ccccc1	677	-5.8% (inactive)	-17.2% (inactive)	151	0.299	-0.624	-0.976	9.37% (inactive)	-0.475 (inactive)	-4.4e-05 (inactive)	0.00343 (inactive)	inactive	-0.051% (inactive)
CCN(CC)CCN1C(=O)C(O)=C(C(C)=O)C1c1ccc(OC)c(OC)c1 (stereo unspecified)	466	0.4% (inactive)	-202% (inactive)	182	0.172	-0.258	1.22	-5.62% (inactive)	-0.445 (inactive)	-4.1e-05 (inactive)	0.00464 (inactive)	inactive	2.41% (inactive)
